Experimental data as given in ChEMBL document CHEMBL1143007, “Synthesis and evaluation of 4/5-hydroxy-2,3-diaryl(substituted)-cyclopent-2-en-1-ones as cis-restricted analogues of combretastatin A-4 as novel anticancer agents” (J Med Chem, 2007).
Values after ≈ are worked out from the molar mass of the structure shown. Active and inactive are the calls of the source. No cut-off for these calls is given here.

Experiments:
[1] = Inhibition of tubulin polymerization in bovine brain; set-up: species or system Bos taurus
In short: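 Compounds were added from DMSO stocks, with final DMSO below 0.4%. A340 was read every 60 s, and the area under the curve was taken as polymer amount, with the control set to 100%. IC50 is the concentration giving 50% inhibition.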

ECV-304 [2] = test: Apoptosis in strongly adherent human ECV304 cells at 100 nM assessed as DNA fragmentation; type: functional, cell-based
In short: (§1)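 ECV304 plated at 2 × 10⁶ cells per 90 mm dish in DMEM with 10% FCS, allowed 5-6 h to reattach, then exposed to 10 nM-1 µM for 24 h in fresh medium; 100 nM positive control. Strongly and loosely adherent cells harvested separately and lysed (1 mM Tris-Cl, 20 mM EDTA pH 8, 1% NP-40).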

[3] = Cytotoxicity against human ECV304 cells after 72 hrs by MTT assay; type: cell-based, ECV-304; conditions: Homo sapiens, ECV-304, 72 h; read-out: IC50
In short: (§2)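 MTT assay. Cells seeded at 5000-10 000 per well and incubated at 37 °C in CO₂ with compound at 1-100 µg/mL in triplicate wells for 72 h, then MTT added. Absorbance read at 540 nm; % cytotoxicity = 100 × (1 − treated/control). IC50 obtained by nonlinear regression; NA means IC50 above 100 µg/mL.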

[4] = Cytotoxicity against human Hep2 cells after 72 hrs by MTT assay; type: cell-based, HEp-2; conditions: Homo sapiens, HEp-2, 72 h; read-out: IC50; in short: as §2
HEK293 = test: Cytotoxicity against human HEK293 cells after 72 hrs by MTT assay; type: cell-based; conditions: Homo sapiens, HEK293, 72 h; read-out: IC50; in short: as §2
[5] = Cmax in iv dosed Swiss Albino mouse plasma; type: ADME, organism-based; set-up: route intravenous
In short: (§3)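 Swiss albino mice (6-8 weeks, ~25 g) dosed intravenously with compound in a cosolvent formulation diluted in 5% dextrose. Blood drawn by orbital bleed under mild ether at 3, 10, 30 min, 1, 2, 4, 6, 8 and 24 h into EDTA, with no more than five bleeds per mouse. Plasma was solvent-extracted and measured by C18 HPLC against an internal standard and a standard curve. Results are mean ± SD, n = 3.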

[6] = Mean residence time in iv dosed Swiss Albino mouse plasma; type: ADME, organism-based; in short: as §3
HT-29 = test: Cytotoxicity against human HT29 cells after 72 hrs by MTT assay; type: cell-based; conditions: Homo sapiens, HT-29, 72 h; read-out: IC50; in short: as §2
ECV-304 [7] = test: Apoptosis in strongly adherent human ECV304 cells at 10 nM assessed as DNA fragmentation; type: functional, cell-based; in short: as §1
KB = test: Cytotoxicity against human KB cells after 72 hrs by MTT assay; type: cell-based; conditions: Homo sapiens, KB, 72 h; read-out: IC50; in short: as §2
L132 = test: Cytotoxicity against human L132 cells after 72 hrs by MTT assay; type: cell-based; conditions: Homo sapiens, L132, 72 h; read-out: IC50; in short: as §2
[8] = Cytotoxicity against human PA1 cells after 72 hrs by MTT assay; type: cell-based, PA-1; conditions: Homo sapiens, PA-1, 72 h; read-out: IC50; in short: as §2
[9] = Half life in iv dosed Swiss Albino mouse plasma; type: ADME, organism-based; in short: as §3
[10] = Aqueous solubility in phosphate buffer at pH 7.4
[11] = Clearance in iv dosed Swiss Albino mouse plasma; type: ADME, organism-based; in short: as §3
MIA PaCa-2 = test: Cytotoxicity against human MiaPaCa2 cells after 72 hrs by MTT assay; type: cell-based; conditions: Homo sapiens, MIA PaCa-2, 72 h; read-out: IC50; in short: as §2
Mus musculus = test: Volume of distribution in iv dosed Swiss Albino mouse plasma; type: ADME, organism-based; conditions: in vivo; in short: as §3
ECV-304 [12] = test: Enhanced mitotic arrest in human ECV304 cells assessed as accumulation at G2/M phase at 1 uM after 24 hrs relative to control; type: functional
In short: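 ECV304 at 1.5 × 10⁶ cells per 90 mm dish in DMEM with 10% FCS overnight, then 1 µM for 24 h in fresh medium. Cells trypsinised, fixed in ice-cold 70% ethanol, treated with trypsin inhibitor and RNase, and stained with propidium iodide in the dark at 4-10 °C for 1 h. Flow cytometry with low gate at 10% of the G1 peak; G1 and G2/M fractions against untreated control.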

[13] = AUC in iv dosed Swiss Albino mouse plasma; type: ADME, organism-based; in short: as §3
DU-145 = test: Cytotoxicity against human DU145 cells after 72 hrs by MTT assay; type: cell-based; conditions: Homo sapiens, DU-145, 72 h; read-out: IC50; in short: as §2
ECV-304 [14] = test: Apoptosis in strongly adherent human ECV304 cells at 1000 nM assessed as DNA fragmentation; type: functional, cell-based; in short: as §1
[15] = Cytotoxicity against human primary tumor colon cells; type: cell-based
Homo sapiens = test: Antitumor activity in primary tumor colon xenografted Balb/C athymic nude mouse assessed as decreased tumor volume at 20 mg/kg, iv on day 19; type: functional, organism-based; set-up: dose 20 mg/kg
In short: (§4)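 PTC colon tumour cells (15 × 10⁶ cells/100 µL) inoculated subcutaneously in Balb/c athymic nude mice aged 6-8 weeks, about 20 g; 3 animals per group. Dosing began at about 500 mm³: 20 mg/kg i.v. once daily for 14 days, cosolvent formulation diluted in 5% dextrose; controls received vehicle. Caliper volume W×W×L×0.4 every fourth day; regression = (1 − treated/control volume) × 100; Dunnett comparison, p < 0.05.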

ECV-304 [16] = test: Apoptosis in loosely adherent human ECV304 cells assessed as DNA fragmentation; type: functional, cell-based; in short: as §1
[17] = Antitumor activity in primary tumor colon xenografted Balb/C athymic nude mouse assessed as decreased tumor volume at 20 mg/kg, iv on day 22 relative to control; type: functional, Homo sapiens; set-up: scale not given: the % may be the effect or the level left; in short: as §4

| Structure (SMILES) | IC50 [1] [µM] | Activity (ECV-304 [2]) | IC50 [3] [mg/L] | IC50 [4] [mg/L] | IC50 (HEK293) [mg/L] | Cmax [5] [µg/mL] | MRT [6] [min] | IC50 (HT-29) [mg/L] | Activity (ECV-304 [7]) | IC50 (KB) [mg/L] | IC50 (L132) [mg/L] | IC50 [8] [mg/L] | half-life [9] [min] | solubility [10] [µM] | clearance [11] [mL/min] | IC50 (MIA PaCa-2) [mg/L] | Vdss (Mus musculus) [mL] | Activity (ECV-304 [12]) [%] | AUC [13] [µg·h/mL] | IC50 (DU-145) [mg/L] | also measured |
| --- | --- | --- | --- | --- | --- | --- | --- | --- | --- | --- | --- | --- | --- | --- | --- | --- | --- | --- | --- | --- | --- |
| COc1ccc(/C=C\c2cc(OC)c(OC)c(OC)c2)cc1O [COMBRETASTATIN A4] | 0.98 | inactive | < 1 | 5 (≈ 15.8 µM) | 5.7 (≈ 18 µM) | 3.83 | 9 | 5 (≈ 15.8 µM) | inactive | < 1 | < 1 | < 1 | 11.4 | 123 (≈ 38.8 µg/mL) | 4.86 | < 1 | 80.82 | 41 | 0.92 | 57 (≈ 180 µM) | Activity (ECV-304 [14]): inactive |
| COc1ccc(C2=C(c3cc(OC)c(OC)c(OC)c3)/C(=N\O)C(O)C2)cc1 (stereo unspecified) | 1.75 | inactive | < 1 | < 1 | 4.2 (≈ 10.9 µM) | 7.05 | 31.8 | < 1 | inactive | < 1 | < 1 | < 1 | 28.2 | 360 (≈ 139 µg/mL) | 1.15 | < 1 | 46.56 | 59 | 3.84 | > 100 | IC50 [15]: 0.271 mg/L (≈ 0.703 µM); Activity (Homo sapiens): Active; Activity (ECV-304 [16]): Dose-dependent effect; Activity [17]: 45.8%; Activity (ECV-304 [14]): inactive |
